Assay results as given in ChEMBL document CHEMBL4049439, “Synthesis and Characterization of Tetrahydropyran-Based Bacterial Topoisomerase Inhibitors with Antibacterial Activity against Gram-Negative Bacteria” (J Med Chem, 2017).
≈ marks a conversion by molar mass, not a printed value. Calls of active or inactive are those of the source. The rule behind the calls is not given here.

Key:
Escherichia coli [1] = assay: Antibacterial activity against Escherichia coli MG1655 harboring rfac deletion mutant by CLSI broth microdilution method; format: functional; conditions: K-12 substr. MG1655
Summary of the method: (§1)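 MIC (μg/mL) measured against engineered derivatives of E. coli MG1655. ΔrfaC has truncated LPS (raised permeability). ΔtolC lacks the outer-membrane TolC efflux component. ΔacrAB lacks the AcrAB efflux system of the cytoplasmic membrane.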

Escherichia coli [2] = assay: Antibacterial activity against Escherichia coli MG1655 harboring AcrAB deletion mutant by CLSI broth microdilution method; format: functional; conditions: K-12 substr. MG1655; summary of the method: as §1
Staphylococcus aureus = assay: Antibacterial activity against methicillin-sensitive Staphylococcus aureus A-1178 infected in cyclophosphamide-induced neutropenic NMRI mouse model assessed as log reduction in colony forming units in thighs at 40 mg/kg, sc treated 2 hrs post infection measured 22 hrs post dose; format: functional
Summary of the method: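 Neutropenic mouse thigh model infected with a methicillin-sensitive S. aureus strain, subcutaneous dosing. Thigh CFU measured 24 h post-infection (22 h post-treatment). Net log reduction given against CFU at treatment start.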

Rattus norvegicus = assay: Dose normalized unbound AUC in Wistar rat at 10 mg/kg, iv by LC-MS/MS analysis; format: ADME, organism-based; conditions: in vivo
Summary of the method: (§2)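 Rats dosed iv at 10 mg/kg or 1 mg/kg. Dose-normalized AUC (μg·h/(mL·dose)) and its unbound counterpart derived via fraction unbound. Clearance, unbound clearance, Vdss and half-life also derived.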

Serratia marcescens = assay: Antibacterial activity against Serratia marcescens by CLSI broth microdilution method; format: functional
Mus musculus [3] = assay: Dose normalized unbound AUC in NMRI mouse at 10 mg/kg, iv by LC-MS/MS analysis; format: ADME, organism-based; conditions: in vivo
Summary of the method: (§3)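 Mice dosed iv at 10 mg/kg or sc at 120 mg/kg. AUC normalized to dose (μg·h/(mL·dose)). Unbound AUC derived using fraction unbound. Clearance, Vdss and terminal half-life also derived.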

[4] = Ratio of AUC in NMRI mouse to MIC for methicillin-sensitive Staphylococcus aureus A-1178 infected in cyclophosphamide-induced neutropenic NMRI mouse model at 40 mg/kg/day
[5] = Terminal half-life in Wistar rat at 10 mg/kg, iv by LC-MS/MS analysis; format: ADME, organism-based; conditions: in vivo, read-out: beta t1/2 (converted); summary of the method: as §2
[6] = Solubility of the compound at pH 1 to 9; format: physicochemical; conditions: buffer
Escherichia coli [7] = assay: Ratio of MIC for wild-type Escherichia coli MG1655 to MIC for Escherichia coli MG1655 harboring AcrAB deletion mutant; format: functional, K-12 substr. MG1655
Summary of the method: (§4)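 Fold change in MIC for each MG1655 derivative (ΔacrAB, ΔrfaC, ΔtolC) relative to the MIC measured on wild-type E. coli MG1655, with both MICs in μg/mL.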

Escherichia coli [8] = assay: Ratio of MIC for wild-type Escherichia coli MG1655 to MIC for Escherichia coli MG1655 harboring rfac deletion mutant; format: functional, K-12 substr. MG1655; summary of the method: as §4
Streptococcus agalactiae = assay: Antibacterial activity against Streptococcus agalactiae by CLSI broth microdilution method; format: functional
Acinetobacter baumannii = assay: Antibacterial activity against fluoroquinolone-resistant Acinetobacter baumannii T6474 by CLSI broth microdilution method; format: functional
Escherichia coli [9] = assay: Ratio of MIC for wild-type Escherichia coli MG1655 to MIC for Escherichia coli MG1655 harboring tolC deletion mutant; format: functional, K-12 substr. MG1655; summary of the method: as §4
Escherichia coli [10] = assay: Antibacterial activity against Escherichia coli MG1655 harboring tolC deletion mutant by CLSI broth microdilution method; format: functional; conditions: K-12 substr. MG1655; summary of the method: as §1
Klebsiella pneumoniae = assay: Antibacterial activity against Klebsiella pneumoniae by CLSI broth microdilution method; format: functional
Escherichia coli [11] = assay: Antibacterial activity against wild-type Escherichia coli MG1655 by CLSI broth microdilution method; format: functional; conditions: K-12 substr. MG1655
Summary of the method: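 MIC (μg/mL) determined on wild-type E. coli MG1655, the parent of isogenic strains with truncated LPS or deleted TolC or AcrAB efflux.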

[12] = Terminal half-life in NMRI mouse at 10 mg/kg, iv by LC-MS/MS analysis; format: ADME, organism-based; conditions: in vivo, read-out: beta t1/2 (converted); summary of the method: as §3
[13] = Volume of distribution at steady state in NMRI mouse at 10 mg/kg, iv by LC-MS/MS analysis; format: ADME, organism-based; conditions: in vivo, read-out: Vdss
Summary of the method: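 Mice received a single dose of 10 mg/kg intravenously, or 120 mg/kg subcutaneously for one compound. Clearance, Vdss, half-life, unbound fraction and dose-normalized AUC were derived from plasma exposure.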

[14] = Fraction unbound in NMRI mouse at 10 mg/kg, iv by rapid equilibrium dialysis; format: ADME, organism-based; conditions: plasma; summary of the method: as §3
Cavia porcellus = assay: Cardiotoxicity in Dunkin-Hartley guinea pig assessed as free plasma concentration causing effect on QT interval administered as iv at 3 mg/kg for first 20 mins of infusion followed by 10 mg/kg for second 20 mins of infusion followed by 30 mg/kg for third 20 mins of infusion by LC-MS/MS analysis; format: toxicity, organism-based; conditions: in vivo
Summary of the method: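 Anesthetized guinea pigs received 3, 10 and 30 mg/kg iv over three consecutive 20 min periods. MAP, HR and ECG intervals (PR, QRS, RR, QT) recorded continuously. Blood drawn at the end of each period for drug levels. Value is the lowest plasma concentration differing from vehicle-treated animals. Free level uses unbound fraction from rapid equilibrium dialysis of guinea pig plasma.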

Escherichia coli [15] = assay: Antibacterial activity against Escherichia coli ATCC 25922 infected in cyclophosphamide-induced neutropenic NMRI mouse model assessed as reduction in colony forming units in thighs at 120 mg/kg, sc treated 2 hrs post infection measured 5.5 hrs post dose; format: functional, organism-based
Summary of the method: (§5)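 Neutropenic murine thigh infection with an E. coli strain, compound given subcutaneously. Thigh CFU counted 7.5 h post-infection (5.5 h post-treatment). Net change expressed relative to CFU at treatment start.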

Mus musculus [16] = assay: Dose normalized AUC in NMRI mouse at 120 mg/kg, sc by LC-MS/MS analysis; format: ADME, organism-based; conditions: in vivo; summary of the method: as §3
Mus musculus [17] = assay: Dose normalized unbound AUC in NMRI mouse at 120 mg/kg, sc by LC-MS/MS analysis; format: ADME, organism-based; conditions: in vivo; summary of the method: as §3
[18] = Apparent clearance in NMRI mouse at 120 mg/kg, sc by LC-MS/MS analysis; format: ADME, organism-based; conditions: in vivo; summary of the method: as §3
[19] = Terminal half-life in NMRI mouse at 120 mg/kg, sc by LC-MS/MS analysis; format: ADME, organism-based; conditions: in vivo, read-out: beta t1/2 (converted); summary of the method: as §3
Escherichia coli [20] = assay: Antibacterial activity against Escherichia coli ATCC 25922 infected in cyclophosphamide-induced neutropenic NMRI mouse model assessed as log reduction in colony forming units in thighs at 360 mg/kg, sc treated 2 hrs post infection measured 5.5 hrs post dose; format: functional; summary of the method: as §5
[21] = Fraction unbound in NMRI mouse plasma at 120 mg/kg, sc by rapid equilibrium dialysis; format: ADME, organism-based; summary of the method: as §3
[22] = Clearance in dog at 1 mg/kg, iv by LC-MS/MS analysis; format: ADME, organism-based, Canis lupus familiaris; conditions: in vivo
Summary of the method: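 Dogs given 1 mg/kg iv. Clearance (mL/min/kg) and half-life (h) derived from plasma profiles.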

Escherichia coli [23] = assay: Antibacterial activity against Escherichia coli ATCC 25922 by CLSI broth microdilution method; format: functional

`COc1ccc2ncc(F)c(C[C@H](N)[C@@H]3CC[C@@H](NCc4ccc5c(n4)NC(=O)CO5)CO3)c2n1` gave an MIC (Escherichia coli [1]) of 0.031 µg/mL (≈ 0.0642 µM), an MIC (Escherichia coli [2]) of 0.008 µg/mL (≈ 0.0166 µM) and an Activity (Staphylococcus aureus) greater than 2.5 log10CFU. For the same compound, the fAUC/dose (Rattus norvegicus) was 29 µg·h/mL, the MIC (Serratia marcescens) was 1 to 8 µg/mL (≈ 2.07 to 16.6 µM) and the fAUC/dose (Mus musculus [3]) was 35.4 µg·h/mL. It also gave a RatioAUC/MIC [4] of 23.5, a half-life [5] of 8.8 h and a solubility [6] greater than 100 µg/mL. It also gave a Ratio (Escherichia coli [7]) of 8, a Ratio (Escherichia coli [8]) of 2 and an MIC (Streptococcus agalactiae) of 2 µg/mL (≈ 4.14 µM). It also gave an MIC (Acinetobacter baumannii) of 0.125 µg/mL (≈ 0.259 µM), a Ratio (Escherichia coli [9]) of 8 and an MIC (Escherichia coli [10]) of 0.008 µg/mL (≈ 0.0166 µM). For the same compound, the MIC (Klebsiella pneumoniae) was 1 to 4 µg/mL (≈ 2.07 to 8.29 µM), the MIC (Escherichia coli [11]) was 0.063 µg/mL (≈ 0.131 µM) and the half-life [12] was 5.6 h. For the same compound, the Vd [13] was 12.3 L/kg, the fraction unbound [14] was 0.15 and the “Cp(f)” value (Cavia porcellus) was 530 nM.
With `COc1ccc2ccc(=O)n(C[C@H](N)[C@@H]3CC[C@@H](NCc4ccc5c(n4)NC(=O)CO5)CO3)c2n1` the fAUC/dose (Rattus norvegicus) was 34 µg·h/mL, the Activity (Escherichia coli [15]) was “inactive” and the MIC (Serratia marcescens) was 8 to 16 µg/mL (≈ 16.6 to 33.3 µM). The AUC/dose (Mus musculus [16]) was 186 µg·h/mL, the fAUC/dose (Mus musculus [17]) was 68.6 µg·h/mL and the CL/F [18] was 86 mL/min/kg. It also gave a half-life [19] of 5.2 h, an Activity (Escherichia coli [20]) of 2 log10CFU and a half-life [5] of 9.1 h. For the same compound, the fraction unbound [21] was 0.369, the MIC (Streptococcus agalactiae) was 4 µg/mL (≈ 8.32 µM) and the MIC (Acinetobacter baumannii) was 1 µg/mL (≈ 2.08 µM). The clearance [22] was 45 mL/min/kg, the MIC (Klebsiella pneumoniae) was 8 to 16 µg/mL (≈ 16.6 to 33.3 µM) and the MIC (Escherichia coli [23]) was 0.25 µg/mL (≈ 0.52 µM). The “Cp(f)” value (Cavia porcellus) was 2700 nM.
